From ChEMBL document CHEMBL2046392, “Synthesis and evaluation of carbocyanine dyes as PRMT inhibitors and imaging agents” (Eur J Med Chem, 2012)
Activity calls are given as the source filed them. The rule behind the calls is not given here.

What was measured:
[1] = tested on: HeLa; assay: Cell cycle arrest in human HeLa cells assessed as accumulation at G2/M phase at 1 uM after 24 hrs by propidium iodide staining-based flow cytometric analysis (reference value: 29.2%); format: functional
Procedure, shortened: (§1)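 HeLa cells (1 × 10^6, exponential growth) exposed to compound for 24 or 48 h; collected, fixed in ice-cold 70% ethanol, stored at 4°C, rinsed in PBS, stained with 40 μg/ml propidium iodide plus RNase A; DNA content by flow cytometry, cell-cycle subpopulations as percentages. Tested at 0.3, 1, 2.5 and 5 μM (24 h).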

[2] = tested on: HeLa; assay: Induction of apoptosis in human HeLa cells assessed as increase in sub-G1 peak at 2.5 to 5 uM after 48 hrs by propidium iodide staining-based flow cytometric analysis; format: functional, cell-based; procedure, shortened: as §1
[3] = tested on: HeLa; assay: Cell cycle arrest in human HeLa cells assessed as accumulation at G1 phase at 1 uM after 24 hrs by propidium iodide staining-based flow cytometric analysis (reference value: 57.2%); format: functional; procedure, shortened: as §1
[4] = Inhibition of His-tagged PRMT1 Y152A mutant expressed in Escherichia coli BL21(DE3) cells assessed as residual activity using [14C]-S-adenosyl-L-methionine and histone H4 peptide at 4 uM measured after 8 mins by scintillation counting
Procedure, shortened: (§2)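 50 mM HEPES pH 8.0, 0.5 mM DTT, 1 mM EDTA, 50 mM NaCl, 30°C; 2 μM H4(1-20), 5 μM [14C]AdoMet, inhibitor preincubated 5 min, started with 0.05 μM enzyme, 8 min; P81 filter binding, scintillation.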

[5] = Cellular uptake in human HeLa cell cytoplasmic vesicles at 2 to 5 uM after 6 hrs by bright field microscopic analysis; format: ADME, cell-based
Procedure, shortened: (§3)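 HeLa cells seeded on coverglass overnight, treated with 0, 2 or 5 μM for 6 h (DMSO control), fixed 10 min in 4% paraformaldehyde at room temperature. Bright-field images under visible light; NIR fluorescence by confocal microscopy with 633 nm excitation and 715–785 nm long-pass emission.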

[6] = biological target: Protein arginine N-methyltransferase 1 (Homo sapiens) (UniProt Q99873); conditions: 4 uM
[7] = Cellular uptake in human HeLa cell cytoplasmic vesicles at 2 to 5 uM after 6 hrs by fluorescent microscopic analysis; format: ADME, cell-based; procedure, shortened: as §3
[8] = biological target: Protein arginine N-methyltransferase 3 (Homo sapiens, UniProt O60678); assay: Inhibition of His6X-tagged PRMT3 expressed in Escherichia coli BL21(DE3) cells using [14C]-S-adenosyl-L-methionine and R4 peptide after 8 mins by scintillation counting
[9] = Cellular uptake in human HeLa cell nucleus at 2 to 5 uM after 6 hrs by fluorescent microscopic analysis; format: ADME, cell-based; procedure, shortened: as §3
[10] = Cellular uptake in human HeLa cell around nucleus at 2 to 5 uM after 6 hrs by fluorescent microscopic analysis; format: ADME, cell-based; procedure, shortened: as §3
[11] = Cellular uptake in human HeLa cell nucleus after 6 hrs by bright field microscopic analysis; format: ADME, cell-based; procedure, shortened: as §3
[12] = tested on: HeLa; assay: Cell cycle arrest in human HeLa cells assessed as accumulation at S phase at 1 uM after 24 hrs by propidium iodide staining-based flow cytometric analysis (reference value: 12.2%); format: functional; procedure, shortened: as §1
[13] = biological target: Protein arginine N-methyltransferase 6 (Homo sapiens, UniProt Q96LA8); assay: Inhibition of His6X-tagged PRMT6 expressed in Escherichia coli BL21(DE3) cells using [14C]-S-adenosyl-L-methionine and histone H3(1-31) peptide after 8 mins by scintillation counting
[14] = biological target: Protein arginine N-methyltransferase 5 (Homo sapiens, UniProt O14744); assay: Inhibition of His6X-tagged PRMT5 expressed in Escherichia coli BL21(DE3) cells using [14C]-S-adenosyl-L-methionine and histone H4 peptide after 8 mins by scintillation counting
[15] = tested on: HeLa; assay: Cell cycle arrest in human HeLa cells assessed as accumulation at S phase after 24 hrs by propidium iodide staining-based flow cytometric analysis (reference value: 12.2%); format: functional; procedure, shortened: as §1
[16] = biological target: Protein arginine N-methyltransferase 1 (Homo sapiens) (UniProt Q99873); assay: Inhibition of His-tagged PRMT1 expressed in Escherichia coli BL21(DE3) cells assessed as residual activity using [14C]-S-adenosyl-L-methionine and histone H4 peptide at 100 uM after 8 mins by scintillation counting; procedure, shortened: as §2

Chain of Protein arginine N-methyltransferase 1 (Homo sapiens) (Q99873 whole entry, looked up): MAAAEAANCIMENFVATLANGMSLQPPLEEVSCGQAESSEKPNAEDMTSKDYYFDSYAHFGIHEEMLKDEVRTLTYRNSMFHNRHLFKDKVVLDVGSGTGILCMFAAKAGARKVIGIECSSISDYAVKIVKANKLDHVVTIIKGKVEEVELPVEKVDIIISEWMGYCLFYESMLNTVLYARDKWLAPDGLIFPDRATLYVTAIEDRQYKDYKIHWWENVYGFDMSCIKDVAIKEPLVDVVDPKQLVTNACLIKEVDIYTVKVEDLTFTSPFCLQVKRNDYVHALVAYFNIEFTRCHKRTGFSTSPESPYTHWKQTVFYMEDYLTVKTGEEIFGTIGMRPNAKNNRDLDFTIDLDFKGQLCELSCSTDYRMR
Chain of Protein arginine N-methyltransferase 3 (O60678 whole entry): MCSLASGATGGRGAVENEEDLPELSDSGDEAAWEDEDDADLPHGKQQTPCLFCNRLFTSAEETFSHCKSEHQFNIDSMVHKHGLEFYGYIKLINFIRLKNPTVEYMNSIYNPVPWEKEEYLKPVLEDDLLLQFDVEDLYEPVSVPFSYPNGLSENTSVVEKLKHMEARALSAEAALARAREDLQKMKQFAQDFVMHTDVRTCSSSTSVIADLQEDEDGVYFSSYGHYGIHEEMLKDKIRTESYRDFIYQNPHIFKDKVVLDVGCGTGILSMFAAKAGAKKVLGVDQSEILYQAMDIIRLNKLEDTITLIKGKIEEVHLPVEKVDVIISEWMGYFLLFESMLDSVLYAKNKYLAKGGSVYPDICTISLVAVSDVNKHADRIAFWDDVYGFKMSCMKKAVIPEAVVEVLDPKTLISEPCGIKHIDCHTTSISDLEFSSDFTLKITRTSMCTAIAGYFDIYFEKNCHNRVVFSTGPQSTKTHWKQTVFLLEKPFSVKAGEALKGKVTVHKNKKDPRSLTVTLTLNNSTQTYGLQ
Chain of Protein arginine N-methyltransferase 6 (Q96LA8 whole entry): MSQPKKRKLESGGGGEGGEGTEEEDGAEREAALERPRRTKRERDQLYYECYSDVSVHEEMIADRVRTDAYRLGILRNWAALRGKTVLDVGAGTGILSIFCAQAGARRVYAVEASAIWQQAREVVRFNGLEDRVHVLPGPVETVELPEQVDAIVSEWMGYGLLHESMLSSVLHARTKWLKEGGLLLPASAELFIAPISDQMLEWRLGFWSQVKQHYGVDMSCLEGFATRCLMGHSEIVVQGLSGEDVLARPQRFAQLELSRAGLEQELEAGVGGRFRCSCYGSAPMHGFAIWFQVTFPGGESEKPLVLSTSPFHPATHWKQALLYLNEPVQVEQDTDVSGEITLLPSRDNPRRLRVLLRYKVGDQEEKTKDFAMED
Chain of Protein arginine N-methyltransferase 5 (O14744 whole entry): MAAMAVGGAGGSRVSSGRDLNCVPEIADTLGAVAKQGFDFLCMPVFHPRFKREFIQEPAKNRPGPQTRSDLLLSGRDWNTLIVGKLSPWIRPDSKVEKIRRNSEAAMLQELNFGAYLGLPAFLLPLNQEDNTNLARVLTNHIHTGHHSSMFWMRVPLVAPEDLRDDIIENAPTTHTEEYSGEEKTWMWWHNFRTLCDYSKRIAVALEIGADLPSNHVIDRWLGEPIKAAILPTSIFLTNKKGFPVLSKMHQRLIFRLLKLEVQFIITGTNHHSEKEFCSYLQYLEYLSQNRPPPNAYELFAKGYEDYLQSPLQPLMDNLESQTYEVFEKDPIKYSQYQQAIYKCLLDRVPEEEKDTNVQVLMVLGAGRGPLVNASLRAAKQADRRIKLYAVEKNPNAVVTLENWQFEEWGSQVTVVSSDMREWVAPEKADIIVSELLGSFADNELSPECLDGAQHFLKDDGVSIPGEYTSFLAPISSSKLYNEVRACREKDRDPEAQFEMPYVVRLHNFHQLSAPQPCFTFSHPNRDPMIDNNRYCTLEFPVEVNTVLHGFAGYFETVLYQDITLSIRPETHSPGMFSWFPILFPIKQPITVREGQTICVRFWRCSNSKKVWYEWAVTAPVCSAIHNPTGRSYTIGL

| Drug uptake [5] | inhibition [6] [%] | Drug uptake [7] | IC50 [8] [µM] | Drug uptake [9] | Drug uptake [10] | Drug uptake [11] | IC50 [13] [µM] | IC50 [14] [µM] | Activity [16] [%] | SMILES | Activity [1] [%] | Activity [2] | Activity [3] [%] | inhibition [4] | Activity [12] [%] | Activity [15] |
| --- | --- | --- | --- | --- | --- | --- | --- | --- | --- | --- | --- | --- | --- | --- | --- | --- |
| Active | 92 | Active | 8.3 | Active | Active | Dose-dependent effect | 12.6 | 9.1 | – | CCn1/c(=C\C=C\C2=[N+](CC)c3cccc4cccc2c34)c2cccc3cccc1c32.[I-] | 13.9 | Active | 23.6 | Active | 56.5 | Active |
| – | – | – | – | – | – | – | – | – | 95 | COc1ccc2c(c1)C(C)(C)C(/C=C/C=C/C=C1\N(C)c3ccc(OC)cc3C1(C)C)=[N+]2C | – | – | – | – | – | – |
| – | – | – | – | – | – | – | – | – | 80 | CN1\C(=C/C=C(Cl)/C=C/C2=[N+](C)c3ccccc3C2(C)C)C(C)(C)c2ccccc21 | – | – | – | – | – | – |
